Assays:
Rattus norvegicus [1] = experiment: Antipsychosis activity in ip dosed Sprague-Dawley rat assessed as reduction of […] in horizontal ambulations administered 30 mins before PCP challenge measured after 60 mins; format: functional
[2] = target: T1, Metabotropic glutamate receptor 8 (Homo sapiens, UniProt O00222); experiment: Antagonist activity at human recombinant mGlu8 receptor expressed in AV12 cells assessed as inhibition of glutamate-stimulated Ca2+ mobilization after 1 hr by FLIPR assay; format: functional, cell-based
[3] = target: Metabotropic glutamate receptor 2 (Homo sapiens, UniProt Q14416); experiment: Agonist activity at human recombinant mGlu2 receptor expressed in AV12 cells assessed as stimulation of Ca2+ mobilization after 1 hr by FLIPR assay; format: functional, cell-based
[4] = target: T1, Metabotropic glutamate receptor 8; experiment: Agonist activity at human recombinant mGlu8 receptor expressed in AV12 cells assessed as stimulation of Ca2+ mobilization after 1.5 hrs by FLIPR assay; format: functional, cell-based
[5] = Bioavailability in Sprague-Dawley rat at 1 mg/kg, ip; format: ADME, organism-based; details: in vivo
Summary of the method: (§1)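 Fasted male Sprague–Dawley rats (~250 g) received a single dose of compound dissolved in water and adjusted to pH 7–7.5 with NaOH, given iv, by oral gavage or ip. Serial blood samples (11–12 per rat) were drawn from a jugular vein catheter into EDTA and kept frozen. Plasma was mixed with methanol:water (1:1) containing an analogue internal standard for analysis. Mean plasma parameters are reported.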

[6] = Half life in Sprague-Dawley rat at 5 mg/kg, po; format: ADME, organism-based; details: in vivo; summary of the method: as §1
[7] = Half life in Sprague-Dawley rat at 1 mg/kg, ip; format: ADME, organism-based; details: in vivo; summary of the method: as §1
[8] = Fraction unbound in rat plasma; format: ADME, cell-free
CYP2C9 = CYP2C9 (Homo sapiens, UniProt P11712); experiment: Inhibition of human CYP2C9 at 10 uM; format: ADME
Summary of the method: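 Inhibition of human CYP isoforms was measured with the compound tested at 10 µM.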

[9] = Drug level in Sprague-Dawley rat cerebrospinal fluid at 10 mg/kg, ip after 4 hrs; format: ADME, organism-based; details: read-out: Drug uptake
Summary of the method: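 Male Sprague–Dawley rats received single ip doses of 1, 3 or 10 mg/kg. Cerebrospinal fluid and plasma levels were determined at 0.5, 1 and 4 h. Mean csf concentration (nM ± SEM) is reported.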

[10] = Cmax in Sprague-Dawley rat at 1 mg/kg, ip; format: ADME, organism-based; design: dose 1 mg/kg, route intraperitoneal; details: in vivo; summary of the method: as §1
[11] = target: Metabotropic glutamate receptor 5 (Homo sapiens, UniProt P41594); experiment: Antagonist activity at human recombinant mGlu5 receptor expressed in AV12 cells assessed as inhibition of glutamate-stimulated Ca2+ mobilization after 1 hr by FLIPR assay; format: functional, cell-based
Rattus norvegicus [12] = experiment: Toxicity in Sprague-Dawley rat assessed as impairment of neuromuscular coordination at 10 mg/kg, ip after 1 hr by rotarod test; format: organism-based; details: in vivo

T1 sequence (O00222 whole entry): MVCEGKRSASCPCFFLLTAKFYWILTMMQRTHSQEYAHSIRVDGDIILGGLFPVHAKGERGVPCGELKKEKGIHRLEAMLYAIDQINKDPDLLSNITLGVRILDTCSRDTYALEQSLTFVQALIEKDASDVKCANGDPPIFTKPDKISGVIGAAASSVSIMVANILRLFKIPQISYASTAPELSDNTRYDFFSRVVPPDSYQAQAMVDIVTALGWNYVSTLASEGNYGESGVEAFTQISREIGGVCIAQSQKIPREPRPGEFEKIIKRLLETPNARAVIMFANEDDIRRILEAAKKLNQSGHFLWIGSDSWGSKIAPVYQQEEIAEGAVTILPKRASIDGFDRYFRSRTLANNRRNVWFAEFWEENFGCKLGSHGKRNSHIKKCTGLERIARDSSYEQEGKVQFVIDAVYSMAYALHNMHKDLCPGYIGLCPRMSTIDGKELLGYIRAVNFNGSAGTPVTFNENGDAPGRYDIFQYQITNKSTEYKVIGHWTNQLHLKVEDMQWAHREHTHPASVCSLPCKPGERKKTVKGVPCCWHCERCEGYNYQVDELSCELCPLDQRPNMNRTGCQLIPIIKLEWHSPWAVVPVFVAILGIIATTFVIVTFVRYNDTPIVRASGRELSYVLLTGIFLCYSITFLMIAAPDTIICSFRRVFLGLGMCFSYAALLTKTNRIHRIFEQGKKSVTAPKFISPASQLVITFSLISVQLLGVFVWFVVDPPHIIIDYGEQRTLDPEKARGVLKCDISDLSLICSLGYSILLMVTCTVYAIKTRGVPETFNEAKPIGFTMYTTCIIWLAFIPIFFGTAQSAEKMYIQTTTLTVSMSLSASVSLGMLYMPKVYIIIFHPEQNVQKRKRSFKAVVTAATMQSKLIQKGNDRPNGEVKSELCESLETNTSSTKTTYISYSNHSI
Sequence of Metabotropic glutamate receptor 5 (P41594 whole entry): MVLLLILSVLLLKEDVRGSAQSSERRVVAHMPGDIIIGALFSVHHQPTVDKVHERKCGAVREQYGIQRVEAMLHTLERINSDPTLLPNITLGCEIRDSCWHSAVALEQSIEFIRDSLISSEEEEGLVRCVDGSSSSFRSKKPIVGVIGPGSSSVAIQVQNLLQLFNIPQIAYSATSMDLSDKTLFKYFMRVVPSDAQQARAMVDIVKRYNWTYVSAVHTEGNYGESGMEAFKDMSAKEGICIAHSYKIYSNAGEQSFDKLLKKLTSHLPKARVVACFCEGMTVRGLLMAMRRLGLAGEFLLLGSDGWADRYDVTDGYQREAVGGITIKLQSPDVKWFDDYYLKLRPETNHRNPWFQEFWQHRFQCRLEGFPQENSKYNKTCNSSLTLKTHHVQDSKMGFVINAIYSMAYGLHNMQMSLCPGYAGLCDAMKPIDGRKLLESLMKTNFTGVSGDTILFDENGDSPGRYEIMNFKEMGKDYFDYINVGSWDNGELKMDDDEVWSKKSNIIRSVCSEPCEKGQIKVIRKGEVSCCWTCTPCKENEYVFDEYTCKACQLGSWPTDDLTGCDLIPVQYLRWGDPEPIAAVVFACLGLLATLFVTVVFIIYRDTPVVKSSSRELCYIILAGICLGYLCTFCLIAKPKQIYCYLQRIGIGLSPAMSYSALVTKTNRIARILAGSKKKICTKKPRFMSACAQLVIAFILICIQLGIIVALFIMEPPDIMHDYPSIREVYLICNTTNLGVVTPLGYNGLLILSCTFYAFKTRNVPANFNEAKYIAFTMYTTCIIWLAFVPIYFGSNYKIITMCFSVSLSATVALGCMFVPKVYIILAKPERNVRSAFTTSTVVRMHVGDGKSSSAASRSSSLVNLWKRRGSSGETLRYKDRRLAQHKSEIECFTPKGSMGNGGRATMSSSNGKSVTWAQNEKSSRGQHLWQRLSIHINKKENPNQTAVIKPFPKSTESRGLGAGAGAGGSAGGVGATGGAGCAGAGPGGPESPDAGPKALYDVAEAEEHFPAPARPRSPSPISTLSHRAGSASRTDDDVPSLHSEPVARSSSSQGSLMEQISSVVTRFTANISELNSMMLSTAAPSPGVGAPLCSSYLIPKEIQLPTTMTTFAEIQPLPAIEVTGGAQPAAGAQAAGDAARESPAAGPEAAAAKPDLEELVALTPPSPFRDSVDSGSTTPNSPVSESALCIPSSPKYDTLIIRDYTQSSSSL
Sequence of CYP2C9 (P11712 whole entry, canonical isoform): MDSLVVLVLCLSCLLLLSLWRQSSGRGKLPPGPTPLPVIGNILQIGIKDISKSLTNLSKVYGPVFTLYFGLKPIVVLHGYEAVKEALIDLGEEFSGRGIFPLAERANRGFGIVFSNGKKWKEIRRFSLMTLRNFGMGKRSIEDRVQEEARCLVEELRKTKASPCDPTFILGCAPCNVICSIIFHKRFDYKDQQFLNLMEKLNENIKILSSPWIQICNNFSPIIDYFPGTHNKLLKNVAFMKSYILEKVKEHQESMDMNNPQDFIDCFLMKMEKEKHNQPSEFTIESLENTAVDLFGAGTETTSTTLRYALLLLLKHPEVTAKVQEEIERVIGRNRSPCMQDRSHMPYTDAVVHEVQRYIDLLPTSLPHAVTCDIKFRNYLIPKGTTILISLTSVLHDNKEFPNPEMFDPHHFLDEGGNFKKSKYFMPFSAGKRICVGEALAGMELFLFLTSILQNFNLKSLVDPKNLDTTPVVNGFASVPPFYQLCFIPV
Sequence of Metabotropic glutamate receptor 2 (Q14416 whole entry): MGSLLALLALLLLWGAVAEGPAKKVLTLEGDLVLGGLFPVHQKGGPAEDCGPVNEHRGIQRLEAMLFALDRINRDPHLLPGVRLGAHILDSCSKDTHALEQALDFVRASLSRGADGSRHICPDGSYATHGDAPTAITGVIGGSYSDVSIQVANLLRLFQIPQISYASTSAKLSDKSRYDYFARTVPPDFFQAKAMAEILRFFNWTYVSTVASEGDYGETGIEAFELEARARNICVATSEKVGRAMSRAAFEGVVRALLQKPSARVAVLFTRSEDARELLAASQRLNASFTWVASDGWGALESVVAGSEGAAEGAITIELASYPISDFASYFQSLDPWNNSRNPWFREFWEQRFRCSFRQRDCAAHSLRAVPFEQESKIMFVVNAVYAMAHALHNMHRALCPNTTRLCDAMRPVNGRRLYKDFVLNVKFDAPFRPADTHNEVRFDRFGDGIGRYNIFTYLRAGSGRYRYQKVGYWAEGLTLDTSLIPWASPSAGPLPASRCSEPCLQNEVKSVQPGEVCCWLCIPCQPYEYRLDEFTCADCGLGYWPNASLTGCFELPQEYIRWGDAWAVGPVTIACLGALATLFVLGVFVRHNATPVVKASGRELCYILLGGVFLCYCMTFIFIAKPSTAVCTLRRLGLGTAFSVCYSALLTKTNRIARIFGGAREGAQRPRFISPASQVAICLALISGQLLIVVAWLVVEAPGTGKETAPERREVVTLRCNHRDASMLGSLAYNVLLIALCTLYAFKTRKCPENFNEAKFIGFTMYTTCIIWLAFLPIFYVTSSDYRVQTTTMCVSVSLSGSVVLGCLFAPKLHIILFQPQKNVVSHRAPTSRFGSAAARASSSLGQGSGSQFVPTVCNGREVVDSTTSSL

IC50 [2]: > 12.5 µM | EC50 [3]: 0.0211 µM | EC50 [4]: > 25 µM | bioavailability [5]: 122% | half-life [6]: 3.7 h | half-life [7]: 1.2 h | fraction unbound [8]: > 0.98 | inhibition at 10 µM (CYP2C9): < 10% | concentration at 4 h [9]: 86.7 nM | Cmax [10]: 4920 nM | IC50 [11]: > 12.5 µM
Structure (SMILES): N[C@@]1(C(=O)O)C[C@@H](Sc2nc[nH]n2)[C@H]2[C@H](C(=O)O)[C@H]21
ED50 (Rattus norvegicus [1]): 1.2 mg/kg | Activity (Rattus norvegicus [12]): Toxic

Source: ChEMBL document CHEMBL3616378 (J Med Chem, 2015)
